Activity calls are given as the source filed them. The calls are words filed in the database; no cut-off is given here.
Experiments:
BEL-7404 tumor cell line [1] = assay: Antitumor activity against human Bel7404 cells xenografted in Balb/c nude mouse assessed as relative tumor volume increment rate at 50 mg/kg, ip bid for 20 days measured on day 21 post last dose relative to control; assay type: functional
BEL-7404 tumor cell line [2] = assay: Antitumor activity against human Bel7404 cells xenografted in Balb/c nude mouse assessed as tumor growth inhibition at 25 mg/kg, ip bid for 20 days measured on day 21 post last dose relative to control; assay type: functional; settings: BEL-7404, ip, read-out: TGI
Mus musculus [3] = assay: Toxicity in Balb/c nude mouse xenografted with human Bel7404 cells assessed as change in body weight at 25 to 50 mg/kg, ip bid for 20 days; assay type: organism-based; settings: in vivo, 480 h
Mus musculus [4] = assay: Downregulation of APAF-1 protein expression in tumor tissues of Balb/c nude mouse xenografted with human Bel7404 cells at 25 to 50 mg/kg, ip bid for 20 days measured on day 21 by Western blot analysis; assay type: functional, organism-based
HepG2 [5] = assay: Cell cycle arrest in human HepG2 cells assessed as accumulation at G1-phase at 6 uM after 48 hrs by propidium iodide staining based flow cytometry (reference value: 50.47%); assay type: functional
HepG2 [6] = assay: Cell cycle arrest in human HepG2 cells assessed as accumulation at G2-phase at 10 uM after 48 hrs by propidium iodide staining based flow cytometry (reference value: 19.04%); assay type: functional
HepG2 [7] = assay: Cell cycle arrest in human HepG2 cells assessed as accumulation at G2/M phase after 48 hrs by propidium iodide staining based flow cytometry; assay type: functional
HepG2 [8] = assay: Downregulation of Cyclin-B1 protein expression in human HepG2 cells at 6 to 10 uM after 12 hrs by Western blot analysis; assay type: functional, cell-based
HepG2 [9] = assay: Downregulation of CDK1 protein expression in human HepG2 cells at 6 to 10 uM after 12 hrs by Western blot analysis; assay type: functional, cell-based
HepG2 [10] = assay: Downregulation of CDC25C protein expression in human HepG2 cells at 6 to 10 uM after 12 hrs by Western blot analysis; assay type: functional, cell-based
Mus musculus [11] = assay: Upregulation of p53 protein expression in tumor tissues of Balb/c nude mouse xenografted with human NCI-H460 cells at 25 to 50 mg/kg, ip bid for 13 days measured on day 14 by Western blot analysis; assay type: functional, organism-based
Procedure, shortened: (§1)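 Tumors from NCI-H460 xenografted BALB/c nude mice (25 or 50 mg/kg, vehicle 5% DMSO in saline) collected at day 14; protein levels in tumor tissue determined by western blot versus vehicle control.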

HepG2 [12] = assay: Induction of apoptosis in human HepG2 cells assessed as morphological changes at 6 to 10 uM after 12 hrs by […] staining based fluorescence microscopic method; assay type: functional, cell-based
Procedure, shortened: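 HepG2 cells treated for 12 h, stained with Hoechst 33258 and viewed by fluorescence microscopy for nuclear blue fluorescence and apoptotic morphology, compared with untreated cells.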

HepG2 [13] = assay: Induction of apoptosis in human HepG2 cells assessed as cell budding at 6 to 10 uM after 12 hrs by acridine orange/ethidium bromide staining based fluorescence microscopic method; assay type: functional
HepG2 [14] = assay: Induction of apoptosis in human HepG2 cells assessed as late apoptotic cells at 6 uM after 24 hrs by Annexin V-FITC/ propidium iodide staining based flow cytometry (reference value: 1.91%); assay type: functional
HepG2 [15] = assay: Induction of apoptosis in human HepG2 cells assessed as necrotic cells at 6 uM after 24 hrs by Annexin V-FITC/ propidium iodide staining based flow cytometry (reference value: 0.28%); assay type: functional
HepG2 [16] = assay: Induction of apoptosis in human HepG2 cells assessed as late apoptotic cells at 8 uM after 24 hrs by Annexin V-FITC/ propidium iodide staining based flow cytometry (reference value: 1.91%); assay type: functional
HepG2 [17] = assay: Induction of apoptosis in human HepG2 cells assessed as necrotic cells at 8 uM after 24 hrs by Annexin V-FITC/ propidium iodide staining based flow cytometry (reference value: 0.28%); assay type: functional
HepG2 [18] = assay: Induction of apoptosis in human HepG2 cells assessed as live cells at 10 uM after 24 hrs by Annexin V-FITC/ propidium iodide staining based flow cytometry (reference value: 91.31%); assay type: functional
HepG2 [19] = assay: Induction of apoptosis in human HepG2 cells assessed as necrotic cells at 10 uM after 24 hrs by Annexin V-FITC/ propidium iodide staining based flow cytometry (reference value: 0.28%); assay type: functional
HepG2 [20] = assay: Induction of ROS in human HepG2 cells at 6 to 10 uM by DAPI staining based fluorescence microscopic method; assay type: functional, cell-based
HepG2 [21] = assay: Induction of ROS in human HepG2 cells at 6 to 10 uM by DCFH-DA staining based fluorescence microscopic method; assay type: functional, cell-based
HepG2 [22] = assay: Induction of intracellular calcium level in human HepG2 cells at 6 to 10 uM after 24 hrs by Fluo3-AM staining based fluorescence microscopic method; assay type: functional, cell-based
HepG2 [23] = assay: Downregulation of Bcl2 protein expression in human HepG2 cells at 6 to 10 uM after 12 hrs by Western blot analysis; assay type: functional, cell-based
HepG2 [24] = assay: Upregulation of caspase-3 protein expression in human HepG2 cells at 6 to 10 uM after 12 hrs by Western blot analysis; assay type: functional, cell-based
Procedure, shortened: (§2)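 HepG2 cell lysates after compound treatment analyzed by western blot for the target protein, compared with untreated negative control.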

HepG2 [25] = assay: Upregulation of caspase-9 protein expression in human HepG2 cells at 6 to 10 uM after 12 hrs by Western blot analysis; assay type: functional, cell-based; procedure, shortened: as §2
HepG2 [26] = assay: Upregulation of PARP protein expression in human HepG2 cells at 6 to 10 uM after 12 hrs by Western blot analysis; assay type: functional, cell-based; procedure, shortened: as §2
Mus musculus [27] = assay: Upregulation of PARP protein expression in tumor tissues of Balb/c nude mouse xenografted with human NCI-H460 cells at 25 to 50 mg/kg, ip bid for 13 days measured on day 14 by Western blot analysis; assay type: functional, organism-based; procedure, shortened: as §1

For `O=c1[nH]c2cc3c(cc2cc1-c1nc2cc(Cl)ccc2[nH]1)OCO3`, the T/C (BEL-7404 tumor cell line [1]) was 44.8%, the inhibition in vivo at 25 mg/kg (BEL-7404 tumor cell line [2]) was 41.2% and the Activity (Mus musculus [3]) was “Non-Toxic”. The Activity (Mus musculus [4]) was “Active”.
For `O=c1[nH]c2ccccc2cc1-c1nc2cc(Cl)ccc2[nH]1`, the Activity (HepG2 [5]) was 41.52%, the Activity (HepG2 [6]) was 49.1% and the Activity (HepG2 [7]) was “Dose-dependent effect”. The Activity (HepG2 [8]) was “Active”, the Activity (HepG2 [9]) was “Active” and the Activity (HepG2 [10]) was “Active”. For the same molecule, the Activity (Mus musculus [11]) was “Active”, the Activity (HepG2 [12]) was “Active” and the Activity (HepG2 [13]) was “Active”. It also gave an Activity (HepG2 [14]) of 10.4%, an Activity (HepG2 [15]) of 0.76% and an Activity (HepG2 [16]) of 10.42%. The Activity (HepG2 [17]) was 0.32%, the Activity (HepG2 [18]) was 37.3% and the Activity (HepG2 [19]) was 0.45%. The Activity (HepG2 [20]) was “Active”, the Activity (HepG2 [21]) was “Active” and the Activity (HepG2 [22]) was “Active”. The Activity (HepG2 [23]) was “Active”, the Activity (HepG2 [24]) was “Active” and the Activity (HepG2 [25]) was “Active”. The Activity (HepG2 [26]) was “Active” and the Activity (Mus musculus [27]) was “Active”.

— ChEMBL document CHEMBL4270594, “Design, synthesis and pharmacological evaluation of new 3-(1H-benzimidazol-2-yl)quinolin-2(1H)-one derivatives as potential antitumor agents” (Eur J Med Chem, 2018)
